Results from PMC3401020 (Bioorganic & medicinal chemistry, 2011).

Tests used:
COX-1 [1] = biological target: T1, COX-1 (Ovis aries, UniProt P05979); assay: COX-1 inhibition, conversion of [14C]-arachidonic acid to [14C]-prostaglandins; format: biochemical, ovine; conditions: 25 μM concentration
T1 sequence (P05979 25-600): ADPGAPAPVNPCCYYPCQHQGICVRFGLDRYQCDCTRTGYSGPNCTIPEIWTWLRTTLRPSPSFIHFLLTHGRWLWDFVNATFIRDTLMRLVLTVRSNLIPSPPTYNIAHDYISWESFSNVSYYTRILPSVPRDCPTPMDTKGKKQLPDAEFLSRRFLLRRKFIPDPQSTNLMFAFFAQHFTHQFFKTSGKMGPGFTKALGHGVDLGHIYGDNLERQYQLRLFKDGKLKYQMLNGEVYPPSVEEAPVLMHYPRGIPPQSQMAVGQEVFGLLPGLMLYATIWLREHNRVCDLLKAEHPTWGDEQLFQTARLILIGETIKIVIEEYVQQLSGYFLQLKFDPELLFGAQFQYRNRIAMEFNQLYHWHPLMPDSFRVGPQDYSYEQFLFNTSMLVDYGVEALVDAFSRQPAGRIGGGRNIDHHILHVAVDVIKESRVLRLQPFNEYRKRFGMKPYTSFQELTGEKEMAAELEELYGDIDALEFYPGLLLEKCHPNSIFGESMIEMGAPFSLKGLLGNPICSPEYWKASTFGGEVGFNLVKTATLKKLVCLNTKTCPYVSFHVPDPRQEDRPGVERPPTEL
How it was run: (§1)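 Carbaborane esters of indomethacin screened at 25 μM against ovine COX-1 and murine COX-2, measuring conversion of [14C]-arachidonic acid to [14C]-prostaglandins. Reactions were stopped, then substrate consumption was read by thin-layer chromatography.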

COX-2 = biological target: T2, COX-2 (Mus musculus, UniProt Q05769); assay: COX-2 inhibition, conversion of [14C]-arachidonic acid to [14C]-prostaglandins; format: biochemical, murine; conditions: 25 μM concentration
T2 sequence (Q05769 18-604): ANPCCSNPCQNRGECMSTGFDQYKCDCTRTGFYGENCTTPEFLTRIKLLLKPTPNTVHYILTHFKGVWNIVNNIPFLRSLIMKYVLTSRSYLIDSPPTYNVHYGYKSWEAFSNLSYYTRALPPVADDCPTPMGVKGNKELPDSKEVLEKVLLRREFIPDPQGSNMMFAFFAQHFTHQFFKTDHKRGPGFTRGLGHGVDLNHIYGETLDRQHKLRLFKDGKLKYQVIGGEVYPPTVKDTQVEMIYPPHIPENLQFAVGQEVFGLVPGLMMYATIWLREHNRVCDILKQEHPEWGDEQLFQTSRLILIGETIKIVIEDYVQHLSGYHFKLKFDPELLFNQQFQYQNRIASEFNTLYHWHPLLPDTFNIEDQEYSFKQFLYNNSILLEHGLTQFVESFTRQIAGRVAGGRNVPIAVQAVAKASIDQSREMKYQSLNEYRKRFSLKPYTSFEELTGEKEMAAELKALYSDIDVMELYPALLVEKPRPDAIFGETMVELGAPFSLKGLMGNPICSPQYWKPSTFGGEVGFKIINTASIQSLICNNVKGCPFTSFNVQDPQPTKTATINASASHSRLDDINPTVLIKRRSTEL
How it was run: as §1

[2] = NMR stability measurements in wet methanol; format: physicochemical; conditions: assay timescale
COX-1 [3] = biological target: T1, COX-1; conditions: already reported; cited from earlier work

| COX-1 inhibition in screen (COX-1 [1]) | COX-2 inhibition in screen (COX-2) | stability in wet methanol (NMR) [2] | Molecule | IC50 COX-1 (COX-1 [3]) |
| --- | --- | --- | --- | --- |
| by far the best COX-inhibition | by far the best COX-inhibition | stable | 2-{1-[(4-Chlorophenyl)carbonyl]-5-methoxy-2-methyl-1H-indol-3-yl}acetic acid 1-(1,2-dicarba-closo-dodecaboranyl) ester [5o] | – |
| – | – | – | COc1ccc2c(c1)c(CC(=O)Oc1ccccc1)c(C)n2C(=O)c1ccc(Cl)cc1 [compound 10] | inactive |
